# CHO parental Ca = signal in parental CHO cells, OX1R antagonist counter-screen. parental CHO-K1, ATP-induced calcium, Fluo-8 fluorescence. inhibition, % at 5.6 µM. hit rate 0.63% among 330,000. AID 463079;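 active = inhibition above that plate's mean sample inhibition plus 3 SD, cut at about 26% in these data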;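 note: 0% = ATP-challenged DMSO wells and 100% = DMSO wells without ATP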
#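 Material: parental CHO cells / Compound: single nominal dose of 5.6 µM per compound / Signal: Fluo-8 fluorescence / Replicates: singlicate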
# OX1R antag-1 = antagonists of human orexin 1 receptor (OX1R); AID 485270; inhibition, % at 6.6 µM; O43613; hit rate 1.8% among 330,000; OX1R-expressing cells, FRET antagonist read-out; in the data active = inhibition mostly above about 38%, no sharp cut-off; inactive = mostly below about 40%;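 note: 0% = agonist challenge alone and 100% = reference antagonist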
# OX1R antag-2 = antagonists of human orexin 1 receptor | AID 434989 | hit rate 0.43% among 330,000 | inhibition, % at 5 µM | CHO/OX1R cells, Fluo-8 calcium fluorescence, orexin A;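 active = inhibition above its plate's threshold, mean inhibition of all tested compounds on the plate plus 3 SD, cut at about 37% in these data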;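 note: 0% = orexin A challenge wells and 100% = SB-334867-A antagonist wells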
# TAAR1 antagonist = human TAAR1 antagonism. CHO RD-HGA16 TAAR1, Fluo-8 calcium fluorescence, antagonist. inhibition, % at 3 µM. hit rate 1.5% among 360,000. AID 624466;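 active = inhibition above a per-plate cutoff, the mean inhibition of test compounds on that plate plus 3 SD, cut at about 49% in these data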;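 note: 0% = DMSO plus EC80 beta-PEA response and 100% = DMSO alone without agonist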
# Target sequence (Q96RJ0 whole entry, looked up): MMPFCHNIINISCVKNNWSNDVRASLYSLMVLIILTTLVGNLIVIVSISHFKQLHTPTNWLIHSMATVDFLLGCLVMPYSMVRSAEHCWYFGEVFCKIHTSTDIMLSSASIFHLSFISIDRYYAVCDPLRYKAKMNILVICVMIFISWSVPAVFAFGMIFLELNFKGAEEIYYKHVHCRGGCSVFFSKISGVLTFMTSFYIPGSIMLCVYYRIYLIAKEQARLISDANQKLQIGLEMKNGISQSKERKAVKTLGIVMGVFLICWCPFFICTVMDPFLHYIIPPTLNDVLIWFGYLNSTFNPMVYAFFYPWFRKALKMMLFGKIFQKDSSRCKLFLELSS
#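 Assay system: CHO-derived RD-HGA16 cells stably expressing human TAAR1 plus Gα16. Timing: 140 s kinetic read after compound, 140 s after agonist. Technique: kinetic Fluo-8 calcium fluorescence measurement. Measure: % inhibition of agonist calcium response.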
# TAAR1 agonist = agonists of human TAAR1; Q96RJ0; CHO RD-HGA16 TAAR1, Fluo-8 calcium fluorescence; vehicle wells 0%, saturating PEA agonist 100%; activation, % at 3 µM; hit rate 0.99% among 360,000; AID 624467;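 active = activation above the mean activation of all test compounds in the run plus 3 SD, cut at about 38% in these data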
#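 Assay system: CHO-derived RD-HGA16 cells with stable Gα16 and human TAAR1; timing: 17-24 h seeding, 75 min 37 °C dye, 30 min RT; read-out: % activation from peak over basal fluorescence ratio, DMSO-to-PEA scaled; measured by: kinetic Fluo-8 calcium fluorescence; benchmarks: low control DMSO, high control PEA (EC100); doses: 3 µM single concentration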
# TAAR1 ag conf = human TAAR1 agonism, confirmed | shares compounds with TAAR1 agonist | CHO RD-HGA16 TAAR1, Fluo-8 calcium fluorescence; scaled: DMSO 0%, maximal phenethylamine 100% | activation, % at 3 µM | hit rate 82% among 2,400 | AID 651783;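 active = activation above a cutoff set at the run's mean compound activation plus 3 SD, cut at about 39% in these data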
# Ga16 ag counter = nonselective agonist in parental cells, TAAR1 agonist counter-screen. shares compounds with TAAR1 agonist. CHO-Ga16 parental, Fluo-8 calcium fluorescence; normalized to maximal ATP response, DMSO zero. activation, % at 3 µM. hit rate 50% among 2,400;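 active = activation above the run cutoff, the mean activation over all tested wells plus 3 SD, cut at about 12% in these data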;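 note: 0% = DMSO wells and 100% = maximal ATP response on the peak over basal ratio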
# TAAR1 desens = human TAAR1 agonist that also desensitizes the receptor; shares compounds with TAAR1 agonist; inhibition, % at 3 µM; CHO RD-HGA16 hTAAR1, Fluo-8 calcium, beta-PEA response inhibition; hit rate 46% among 2,400;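 active = inhibition above the run cutoff, the mean inhibition of all test compounds plus 3 SD, cut at about 49% in these data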;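 note: beta-PEA stimulus applied at its EC80; loss of beta-PEA calcium signal after compound pretreatment read as receptor desensitization; 0% = DMSO with beta-PEA at EC80 and 100% = DMSO alone without agonist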
# Ga16 antag count = nonselective Ga16 antagonism, counter-screen. shares compounds with TAAR1 agonist. CHO-Ga16 ATP-induced calcium, Fluo-8 fluorescence. inhibition, % at 3 µM. hit rate 39% among 2,400;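 active = inhibition above the plate's mean compound inhibition plus 3 SD, computed per plate, cut at about 22% in these data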;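 note: 0% = EC80 ATP with DMSO and 100% = DMSO wells without ATP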
# An asterisk follows results filed as active; / = not tested or not shown. Hits are enriched below; roughly 4% of the tested compounds scored in any of these assays.
SMILES,CHO parental Ca,OX1R antag-1,OX1R antag-2,TAAR1 antagonist,TAAR1 agonist,TAAR1 ag conf,Ga16 ag counter,TAAR1 desens,Ga16 antag count
O=c1[nH]c(=S)[nH]c(O)c1N=Nc1ccc(SC(F)F)cc1,0,36,-14,0,-1,/,/,/,/
O=c1[nH]c2cc(Cl)ccc2n1C1CCN(Cc2ccc(-c3nc4ccc(F)cc4nc3-c3ccccc3)cc2)CC1,/,/,/,-27,2,/,/,/,/
CC(Cc1ccccc1)N(C)CC1C(=O)C2CCC1C2 (stereo not drawn),/,/,/,13,56*,51*,0,4,8
O=c1c2ccccc2nc(-c2cccs2)n1-c1ccccc1,-17,52,2,-18,7,/,/,/,/
COc1ccc(OC(=O)N(C)C[C@@H]2OCc3cnnn3CCCC(=O)N([C@H](C)CO)C[C@H]2C)cc1,/,/,/,-23,0,/,/,/,/
COC(=O)C1=C(c2ccc(OCc3ccccc3)cc2)C[C@@H]2CC[C@H]1N2C(=O)NCCc1ccc(F)cc1,/,/,/,-4,9,/,/,/,/
Cc1ccccc1NC(=O)N1Cc2ccccc2-n2nncc2C1,/,/,/,2,0,/,/,/,/
O=C(NCCN1CCC2(CC1)C(=O)NCN2c1ccccc1)c1ccc(Cl)c(Cl)c1,/,/,/,106*,113*,124*,95*,107*,103*
O=C1c2ccccc2-n2nnc(-c3ccccc3)c2C2c3cc(Br)ccc3CCN12 (stereo not drawn),/,/,/,11,5,/,/,/,/
CC(NC1=NCCS1)c1ccccc1 (stereo not drawn),6,12,2,/,/,/,0,/,0
O=C(NCCN1CCC2(CC1)C(=O)NCN2c1ccccc1)c1ccc(OC(F)(F)F)cc1,/,/,/,96*,54*,45*,41*,102*,98*
COc1cc(C=C2C(=O)NC(=O)NC2=O)ccc1OCc1ccc([N+](=O)[O-])cc1,/,/,/,-7,2,/,/,/,/
O=C1NC(=O)C2(CCN(c3ccccc3)CC2)C(=O)N1,/,/,/,-1,3,/,/,/,/
Cc1ccc(-n2c(C)nc3ccccc3c2=O)cc1C,-2,13,-9,-5,15,/,/,/,/
O=C1NCN(c2ccccc2)C12CCN(C(c1ccccc1OC(F)(F)F)c1nnnn1C1CCCC1)CC2 (stereo not drawn),/,/,/,-29,-1,/,/,/,/
N#Cc1ccc(NC(=S)N2Cc3ccc(Br)cc3-n3nncc3C2)cc1,/,/,/,13,26,/,/,/,/
COc1ccc(CNCCc2ccccc2F)c(OC)c1C,-17,0,-37,73*,84*,93*,8,80*,10
O=C(CCCN1CCC2(CC1)C(=O)NCN2c1ccccc1)c1ccc(F)cc1,99*,10,106*,106*,154*,131*,116*,107*,103*
O=C1NC(=S)N(c2ccc(Br)cc2)C(=O)/C1=C/N1CCN(C(=O)c2ccco2)CC1,-4,11,-20,11,32,/,/,/,/
CCOC(=O)CNC(=O)N1Cc2cc(Br)ccc2-n2nncc2C1,/,/,/,4,-1,/,/,/,/
Cn1cccc1CNCCc1ccccc1F,-15,6,-26,67*,63*,102*,-1,82*,5
NC(N)=N/N=C/c1cn(-c2ccccc2)nc1-c1cccs1,-2,8,-2,4,47*,76*,7,35,13
Cc1cccc(N2C(=O)/C(=C/N3CCN(C(=O)c4ccco4)CC3)C(=O)NC2=S)c1,-9,-3,-18,-14,49*,61*,0,4,5
Cc1ccc(N2C(=O)/C(=C/N3CCN(C(=O)c4ccco4)CC3)C(=O)NC2=S)cc1C,-2,16,-1,-7,56*,73*,1,6,2
